# Measurements reported in ChEMBL document CHEMBL4346672, “Antimicrobial and KPC/AmpC inhibitory activity of functionalized benzosiloxaboroles” (Eur J Med Chem, 2019).
# Active and inactive are the calls of the source. No cut-off for these calls is given here.
# Experiments:
# [1] = system: Staphylococcus aureus; test: Antibacterial activity against Staphylococcus aureus ATCC 6538P assessed as diameter of zone inhibition measured after 18 hrs by CLSI disc diffusion method; assay type: functional
# How it was run: (§1)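 Disc diffusion on Mueller-Hinton II agar. Compounds dissolved in DMSO. Strains stored at -80 °C and subcultured twice on tryptic soy agar before testing. Inhibition zones read after 35 °C, 18 h.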
# [2] = system: Pseudomonas aeruginosa; test: Antibacterial activity against Pseudomonas aeruginosa ATCC 27853 measured after 18 hrs by CLSI broth dilution method; assay type: functional; conditions: ATCC 27853, 18 h
# How it was run: (§2)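 Broth MIC in Mueller-Hinton II broth following CLSI, compounds dissolved in DMSO. Strains subcultured twice on tryptic soy agar before testing. Growth read after 35 °C, 18 h.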
# [3] = system: Candida albicans; test: Antifungal activity against Candida albicans ATCC 90028 assessed as decrease in fungal cell growth at 0.78 to 12.5 mg/L incubated for 24 hrs by CLSI broth dilution method; assay type: functional; conditions: ATCC 90028, 24 h
# How it was run: (§3)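 Yeast broth dilution in RPMI 1640 with 2% glucose, compounds in DMSO. Yeasts pre-grown on Sabouraud dextrose agar. Growth read after 35 °C, 24 h.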
# [4] = system: Pichia kudriavzevii; test: Antifungal activity against Candida krusei ATCC 6258 assessed as decrease in fungal cell growth at 0.78 to 12.5 mg/L incubated for 24 hrs by CLSI broth dilution method; assay type: functional; conditions: ATCC 6258, 24 h; how it was run: as §3
# [5] = system: Candida albicans; test: Antifungal activity against Candida albicans ATCC 90028 assessed as diameter of zone inhibition incubated for 24 hrs by CLSI disc diffusion method; assay type: functional
# How it was run: (§4)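 Yeast disc diffusion on Mueller-Hinton agar supplemented with 2% glucose and 0.5 mg/L methylene blue. Compounds in DMSO. Yeasts subcultured on Sabouraud dextrose agar before testing. Zones read after 35 °C, 24 h.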
# [6] = system: Candida parapsilosis; test: Antifungal activity against Candida parapsilosis ATCC 22019 assessed as diameter of zone inhibition incubated for 24 hrs by CLSI disc diffusion method; assay type: functional; how it was run: as §4
# [7] = system: Candida tropicalis; test: Antifungal activity against Candida tropicalis IBA 171 assessed as diameter of zone inhibition incubated for 24 hrs by CLSI disc diffusion method; assay type: functional; how it was run: as §4
# [8] = system: Meyerozyma guilliermondii; test: Antifungal activity against Candida guilliermondii IBA 155 assessed as diameter of zone inhibition incubated for 24 hrs by CLSI disc diffusion method; assay type: functional; how it was run: as §4
# [9] = system: Saccharomyces cerevisiae; test: Antifungal activity against Saccharomyces cerevisiae ATCC 9763 diameter of zone inhibition incubated for 24 hrs by CLSI disc diffusion method; assay type: functional
# How it was run: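 Disc-diffusion run on Mueller-Hinton II agar with 2% glucose and 0.5 mg/L methylene blue, using compounds in DMSO. Yeast was precultured on Sabouraud dextrose agar (24–48 h, 30 °C). Zones read after 24 h at 35 °C.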
# [10] = system: Staphylococcus aureus; test: Antibacterial activity against Staphylococcus aureus ATCC 6538P measured after 18 hrs by CLSI broth dilution method; assay type: functional; how it was run: as §2
# [11] = system: Enterococcus faecium; test: Antibacterial activity against Enterococcus faecium ATCC 6057 measured after 18 hrs by CLSI broth dilution method; assay type: functional; conditions: ATCC 6057, 18 h; how it was run: as §2
# [12] = system: Staphylococcus epidermidis; test: Antibacterial activity against Staphylococcus epidermidis ATCC 12228 assessed as diameter of zone inhibition measured after 18 hrs by CLSI disc diffusion method; assay type: functional; how it was run: as §1
# [13] = system: Enterococcus faecalis; test: Antibacterial activity against Enterococcus faecalis ATCC 29212 assessed as diameter of zone inhibition measured after 18 hrs by CLSI disc diffusion method; assay type: functional; how it was run: as §1
# [14] = system: Enterococcus faecium; test: Antibacterial activity against Enterococcus faecium ATCC 6057 assessed as diameter of zone inhibition measured after 18 hrs by CLSI disc diffusion method; assay type: functional; how it was run: as §1
# [15] = system: Escherichia coli; test: Antibacterial activity against Escherichia coli ATCC 25922 measured after 18 hrs by CLSI broth dilution method; assay type: functional; conditions: ATCC 25922, 18 h; how it was run: as §2
# [16] = system: Klebsiella pneumoniae; test: Antibacterial activity against Klebsiella pneumoniae ATCC 13883 measured after 18 hrs by CLSI broth dilution method; assay type: functional; conditions: ATCC 13883, 18 h; how it was run: as §2
# [17] = system: Bordetella bronchiseptica; test: Antibacterial activity against Bordetella bronchiseptica ATCC 4617 measured after 18 hrs by CLSI broth dilution method; assay type: functional; conditions: ATCC 4617, 18 h; how it was run: as §2
# [18] = system: Acinetobacter baumannii; test: Antibacterial activity against Acinetobacter baumannii ATCC 19606 measured after 18 hrs by CLSI broth dilution method; assay type: functional; conditions: ATCC 19606, 18 h; how it was run: as §2
# [19] = system: Stenotrophomonas maltophilia; test: Antibacterial activity against Stenotrophomonas maltophilia ATCC 13637 measured after 18 hrs by CLSI broth dilution method; assay type: functional; conditions: ATCC 13637, 18 h; how it was run: as §2
# [20] = system: Burkholderia cepacia; test: Antibacterial activity against Burkholderia cepacia ATCC 25416 measured after 18 hrs by CLSI broth dilution method; assay type: functional; conditions: ATCC 25416, 18 h; how it was run: as §2
# [21] = system: Escherichia coli; test: Antibacterial activity against Escherichia coli ATCC 25922 assessed as diameter of zone inhibition measured after 18 hrs by CLSI disc diffusion method; assay type: functional; how it was run: as §1
# [22] = system: Enterobacter cloacae; test: Antibacterial activity against Enterobacter cloacae DSM 6234 assessed as diameter of zone inhibition measured after 18 hrs by CLSI disc diffusion method; assay type: functional; how it was run: as §1
# [23] = system: Pseudomonas aeruginosa; test: Antibacterial activity against Pseudomonas aeruginosa ATCC 27853 assessed as diameter of zone inhibition measured after 18 hrs by CLSI disc diffusion method; assay type: functional, organism-based; how it was run: as §1
# [24] = system: Acinetobacter baumannii; test: Antibacterial activity against Acinetobacter baumannii ATCC 19606 assessed as diameter of zone inhibition measured after 18 hrs by CLSI disc diffusion method; assay type: functional; how it was run: as §1
# [25] = system: Burkholderia cepacia; test: Antibacterial activity against Burkholderia cepacia ATCC 25416 assessed as diameter of zone inhibition measured after 18 hrs by CLSI disc diffusion method; assay type: functional; how it was run: as §1
# [26] = system: Bordetella bronchiseptica; test: Antibacterial activity against Bordetella bronchiseptica ATCC 4617 assessed as diameter of zone inhibition measured after 18 hrs by CLSI disc diffusion method; assay type: functional; how it was run: as §1
# [27] = system: Escherichia coli; test: Antibacterial activity against Escherichia coli ATCC 25922 assessed as fold reduction of MIC in presence of efflux pump inhibitor PAbetaN incubated for 18 hrs by CLSI broth microdilution method; assay type: functional
# How it was run: (§5)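 MICs determined with and without PAβN at 50 mg/L in Mueller-Hinton broth containing 1 mM MgSO₄. 2-fold serial dilutions per CLSI. Fold change taken from the paired MICs after 35 °C, 18 h.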
# [28] = system: Klebsiella pneumoniae; test: Antibacterial activity against Klebsiella pneumoniae ATCC 13883 assessed as fold reduction of MIC in presence of efflux pump inhibitor PAbetaN incubated for 18 hrs by broth microdilution method; assay type: functional; how it was run: as §5
# [29] = system: Proteus mirabilis; test: Antibacterial activity against Proteus mirabilis ATCC 12453 assessed as fold reduction of MIC in presence of efflux pump inhibitor PAbetaN incubated for 18 hrs by broth microdilution method; assay type: functional; how it was run: as §5
# [30] = system: Serratia marcescens; test: Antibacterial activity against Serratia marcescens ATCC 13880 assessed as fold reduction of MIC in presence of efflux pump inhibitor PAbetaN incubated for 18 hrs by broth microdilution method; assay type: functional; how it was run: as §5
# [31] = system: Pseudomonas aeruginosa; test: Antibacterial activity against Pseudomonas aeruginosa ATCC 27853 assessed as fold reduction of MIC in presence of efflux pump inhibitor PAbetaN incubated for 18 hrs microdilution method; assay type: functional; how it was run: as §5
# [32] = system: Acinetobacter baumannii; test: Antibacterial activity against Acinetobacter baumannii ATCC 19606 assessed as fold reduction of MIC in presence of efflux pump inhibitor PAbetaN incubated for 18 hrs by broth microdilution method; assay type: functional; how it was run: as §5
# [33] = system: Klebsiella pneumoniae; conditions: ATCC 13883
SMILES,diameter of the inhibition zone (DIZ) [1],MIC [2],MIC [3],MIC [4],diameter of the inhibition zone (DIZ) [5],diameter of the inhibition zone (DIZ) [6],diameter of the inhibition zone (DIZ) [7],diameter of the inhibition zone (DIZ) [8],diameter of the inhibition zone (DIZ) [9],MIC [10],MIC [11],diameter of the inhibition zone (DIZ) [12],diameter of the inhibition zone (DIZ) [13],diameter of the inhibition zone (DIZ) [14],MIC [15],MIC [16],MIC [17],MIC [18],MIC [19],MIC [20],other results
C[Si]1(C)OB(O)c2ccc(F)cc21,29 mm,> 400 µg/mL,25 µg/mL,12.5 µg/mL,13 mm,11 mm,11 mm,15 mm,46 mm,50 µg/mL,200 µg/mL,26 mm,inactive,inactive,400 µg/mL,> 400 µg/mL,> 400 µg/mL,200 µg/mL,200 µg/mL,> 400 µg/mL,diameter of the inhibition zone (DIZ) [21]: inactive; diameter of the inhibition zone (DIZ) [22]: inactive; diameter of the inhibition zone (DIZ) [23]: inactive; diameter of the inhibition zone (DIZ) [24]: inactive; diameter of the inhibition zone (DIZ) [25]: inactive; diameter of the inhibition zone (DIZ) [26]: inactive; fold change (FC) [27]: 16; fold change (FC) [28]: 8; fold change (FC) [29]: 2; fold change (FC) [30]: 8; fold change (FC) [31]: 16; fold change (FC) [32]: 4; DIZ [33]: inactive
C[Si]1(C)OB(O)c2cccc(F)c21,25 mm,> 400 µg/mL,50 µg/mL,50 µg/mL,24 mm,20 mm,14 mm,30 mm,45 mm,50 µg/mL,200 µg/mL,39 mm,13 mm,12 mm,400 µg/mL,> 400 µg/mL,200 µg/mL,200 µg/mL,200 µg/mL,> 400 µg/mL,diameter of the inhibition zone (DIZ) [21]: 17 mm; diameter of the inhibition zone (DIZ) [22]: inactive; diameter of the inhibition zone (DIZ) [23]: inactive; diameter of the inhibition zone (DIZ) [24]: 11 mm; diameter of the inhibition zone (DIZ) [25]: inactive; diameter of the inhibition zone (DIZ) [26]: inactive; fold change (FC) [27]: 32; fold change (FC) [28]: 16; fold change (FC) [29]: 2; fold change (FC) [30]: 4; fold change (FC) [31]: 16; fold change (FC) [32]: 4; DIZ [33]: inactive
